Bioassay records from PubChem.
The full list was thinned out, with hits kept by preference.
TbMetRS inhib: blocks T. brucei methionyl-tRNA synthetase activity; purified T. brucei MetRS, ATP depletion, Kinase-Glo luminescence; inhibition, % at 11.9 µM; hit rate 0.4% among 360,000; AID 624268;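 active means inhibition above a per-plate cutoff of the control wells' mean inhibition plus 3 SD, cut at about 5.5% in these data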
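Dosing: 11.9 µM single point; system: parasite MetRS enzyme; technique: luminescence of leftover ATP; times: 15 min enzyme-compound preincubation, 2 h reaction, 10 min detection, 25 °C; replicates: each compound tested once; read-out basis: percent inhibition relative to median high and low control wells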
XBP1 UPR activ: activators of adaptive arm of unfolded protein response (XBP1); CHO-XBP1 luciferase reporter, IRE1-XBP1 UPR activation, luminescence; percent of tunicamycin response, DMSO as zero; AID 463104; activation, % at 20 µM; hit rate 0.33% among 330,000;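 active means versus positive control, 20 µM dose yields 30% or more activation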
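Assay system: CHO-XBP1 luciferase reporter cells; Schedule: 6 h treatment, 37 °C; Detection: glow luminescence from Steady-Glo reagent; Benchmarks: high control tunicamycin 10 µg/mL final, low control DMSO vehicle only.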
CHOP inhibitor: blocks CHOP induction under ER stress | hit rate 3.8% among 220,000 | CHO-K1 CHOP-promoter luciferase, tunicamycin-induced, 15-18 h | inhibition, % at 10 µM;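 active means compounds that reduced the stress-induced luciferase reporter signal by more than about 70% of percent inhibition, limit read from the data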
UPR CHOP act: activators of apoptotic arm of unfolded protein response (CHOP); AID 449763; activation, % at 10 µM; hit rate 0.34% among 330,000; CHO-CHOP luciferase reporter, UPR activation, luminescence; percent of tunicamycin response over DMSO baseline;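 active means at 10 µM dose, activation of 40% or more, normalized to positive control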
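measured by = luciferase luminescence | assay system = CHO-CHOP cells, stable luciferase reporter of PERK-eIF2a-CHOP signalling | amount = 500 reporter cells seeded per well | timing = 6 h compound exposure at 37 °C after overnight seeding | controls = positive tunicamycin 10 µg/mL, negative DMSO alone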
V-ATPase pH: regulators of yeast V-ATPase proton transport. S. cerevisiae, pHLuorin cytosolic pH fluorescence. response, % at 10 µM. hit rate 0.37% among 350,000. AID 504577; in the data active means response mostly above about 7.3%, no sharp cut-off; inactive means mostly below about 5.4%; further: actives read high
TbMetRS confirm: Trypanosoma brucei MetRS inhibition confirmed; shares compounds with TbMetRS inhib; T. brucei MetRS enzyme, luminescence (ATP depletion); inhibition, % at 11.9 µM; hit rate 93% among 1,400; in the data active means inhibition above about 7%
Jurkat tox: counter-screen for T. brucei MetRS inhibitors: Jurkat cell cytotoxicity | AID 624413 | Jurkat cells viability, ATP luminescence | inhibition, % at 8.3 µM | hit rate 12% among 1,400 | shares compounds with TbMetRS inhib; in the data active means inhibition above about 15%
Tb MetRS inh FP: orthogonal test for Trypanosoma brucei MetRS inhibitors. shares compounds with TbMetRS inhib. purified T. brucei MetRS, fluorescence polarization. inhibition, % at 11.9 µM. hit rate 44% among 1,400. AID 651607; in the data active means inhibition above about 17%
Large screens that a line does not name were inactive (follow-up assays come after a bar, where shown).

O=S(=O)(c1ccccc1)N1CCN(S(=O)(=O)c2ccccc2)C1	none
Cc1cc(C)cc(C(O)c2ncc(-c3ccc4ccccc4c3)[nH]2)c1 (stereo not drawn)	TbMetRS inhib 7.5 (no result: XBP1 UPR activ, CHOP inhibitor, UPR CHOP act, V-ATPase pH) | TbMetRS confirm 29.7 | Jurkat tox inactive | Tb MetRS inh FP 17.5
O=C(NCCN1CCN(c2ccccc2)CC1)Nc1ccccc1Br	none (no result: CHOP inhibitor)
OC(c1cc(F)cc(Cl)c1)c1ncc(-c2ccccc2C(F)(F)F)[nH]1 (stereo not drawn)	TbMetRS inhib 25.7 (no result: XBP1 UPR activ, CHOP inhibitor, UPR CHOP act, V-ATPase pH) | TbMetRS confirm 48.0 | Jurkat tox 81.1 | Tb MetRS inh FP 23.4
COc1cc(/C=C/c2ccc3cccc(OC)c3n2)c(OC(C)=O)c([N+](=O)[O-])c1	none
c1nc(SSc2ncnc3nc[nH]c23)c2[nH]cnc2n1	none (no result: XBP1 UPR activ, CHOP inhibitor, UPR CHOP act)
COc1c(Cl)cnn(-c2ccc(C)cc2)c1=O	none
COc1ccccc1C(=O)Nc1ccnn1C1CCN(C2CCCCC2)CC1	none (no result: XBP1 UPR activ, CHOP inhibitor, UPR CHOP act)
O=C1NN=C(c2ccc(Cl)cc2)CC1c1c[nH]c2ccccc12 (stereo not drawn)	none
CN(C)c1ccc(CC(=O)N2CCCCC2c2cc(C(=O)Nc3cccc4c3CCCC4)no2)cc1 (stereo not drawn)	none (no result: XBP1 UPR activ, CHOP inhibitor, UPR CHOP act, V-ATPase pH)
Cc1ccc(C2CC2C(=O)NNC(=S)Nc2cccc(Cl)c2)cc1 (stereo not drawn)	TbMetRS inhib 6.5 | TbMetRS confirm 13.8 | Jurkat tox inactive | Tb MetRS inh FP inactive
Cc1ccc(SCCC(=O)N/N=C/c2cccnc2)cc1	TbMetRS inhib 11.1 | TbMetRS confirm 31.9 | Jurkat tox inactive | Tb MetRS inh FP 20.7
Cc1cc(C(N)=O)c2ccccc2n1	none
Cc1nn(-c2ccccc2)c2sc(C(=O)NC3CCCCC3)cc12	none
OC(c1cc(Cl)cc(Cl)c1)c1ncc(-c2cccc(F)c2)[nH]1 (stereo not drawn)	TbMetRS inhib 41.5 (no result: XBP1 UPR activ, CHOP inhibitor, UPR CHOP act, V-ATPase pH) | TbMetRS confirm 77.5 | Jurkat tox inactive | Tb MetRS inh FP 55.1
Cn1c(N)c(C(=O)COc2ccc(Cl)cc2Cl)c(=O)n(C)c1=O	none
COc1ccc(OCC(=O)OCC(=O)NC2CCCCC2C)cc1 (stereo not drawn)	none (no result: CHOP inhibitor)
C[C@H](CO)N1C[C@H](C)[C@H](CN(C)S(=O)(=O)c2ccc3ccccc3c2)OCc2cnnn2CCCC1=O	none (no result: XBP1 UPR activ, CHOP inhibitor, UPR CHOP act)
COc1ccc(CNC(=O)CCSCc2cccc(Cl)c2)c(OC)c1	none
CC(C)CNC(=S)N1CCN(C(c2ccccc2)c2ccccc2)CC1	none
CCOC(=O)N/N=C/c1c(C)nn(-c2cccc(C(F)(F)F)c2)c1Cl	none
O=C(NNC(=O)c1cc(-c2cccnc2)nc2ccccc12)Nc1ccc(Cl)cc1	TbMetRS inhib 20.1 | TbMetRS confirm 31.0 | Jurkat tox inactive | Tb MetRS inh FP 21.7
OC(c1cc(F)cc(Cl)c1)c1ncc(-c2ccc(Cl)cc2)[nH]1 (stereo not drawn)	TbMetRS inhib 34.3 (no result: XBP1 UPR activ, CHOP inhibitor, UPR CHOP act, V-ATPase pH) | TbMetRS confirm 68.6 | Jurkat tox inactive | Tb MetRS inh FP 47.4
CC1CCCCN1S(=O)(=O)c1ccc(S(=O)(=O)NCCc2ccncc2)cc1 (stereo not drawn)	none
O=C(NNC(=S)Nc1ccc(F)cc1)C1CC1c1ccc(Cl)cc1 (stereo not drawn)	TbMetRS inhib 48.0 | TbMetRS confirm 66.3 | Jurkat tox inactive | Tb MetRS inh FP 41.2
CCCCn1nnnc1C1(C)CCC(=O)N1CCCN1CCOCC1 (stereo not drawn)	none (no result: XBP1 UPR activ, CHOP inhibitor, UPR CHOP act, V-ATPase pH)
CC(OC(=O)CNC(=O)c1sc2ccccc2c1Cl)C(=O)NC1(C#N)CCCCC1 (stereo not drawn)	none (no result: CHOP inhibitor)
Cc1cc(C)c2nc(Cl)c(Cl)nc2c1	none
Cc1ccccc1-c1cnc(C(O)c2cc(Cl)cc(Cl)c2)[nH]1 (stereo not drawn)	TbMetRS inhib 53.4 (no result: XBP1 UPR activ, CHOP inhibitor, UPR CHOP act, V-ATPase pH) | TbMetRS confirm 81.2 | Jurkat tox inactive | Tb MetRS inh FP 56.7
